# Reference: ChEMBL document CHEMBL4138072, “Identification of mitoxantrone as a new inhibitor of ROS1 fusion protein in non-small cell lung cancer cells” (Medchemcomm, 2017)
# Activity calls are given as the source filed them. The calls are words filed in the database; no cut-off is given here.
# Key:
# [1] = molecular target: T1, Proto-oncogene tyrosine-protein kinase ROS (Homo sapiens, UniProt P08922); conditions: HCC78, 2.5 uM
# HCC78 [2] = assay: Induction of apoptosis in human HCC78 cells assessed as viable cells level at 2.5 uM incubated fro 48 hrs by Annexin-V FITC and propidium iodide staining based flow cytometry (reference value: 80.8%); type: functional
# HCC78 [3] = assay: Induction of apoptosis in human HCC78 cells assessed as early apoptotic cells level at 2.5 uM incubated fro 48 hrs by Annexin-V FITC and propidium iodide staining based flow cytometry (reference value: 6.33%); type: functional
# [4] = molecular target: T1, Proto-oncogene tyrosine-protein kinase ROS; conditions: HCC78, 2.5 uM; remark: listed apart in the source
# [5] = molecular target: T1, Proto-oncogene tyrosine-protein kinase ROS; conditions: HCC78, 2.5 uM; remark: listed apart in the source
# [6] = molecular target: T1, Proto-oncogene tyrosine-protein kinase ROS; conditions: HCC78, 2.5 uM; remark: listed apart in the source
# HCC78 [7] = assay: Induction of apoptosis in human HCC78 cells assessed as necrotic cells level at 2.5 uM incubated fro 48 hrs by Annexin-V FITC and propidium iodide staining based flow cytometry (reference value: 0.06%); type: functional
# HCC78 [8] = assay: Induction of apoptosis in human HCC78 cells assessed as late apoptotic cells level at 2.5 uM incubated fro 48 hrs by Annexin-V FITC and propidium iodide staining based flow cytometry (reference value: 13.8%); type: functional
# [9] = molecular target: T1, Proto-oncogene tyrosine-protein kinase ROS; assay: Inhibition of ROS1 (unknown origin) using poly (Glu,Tyr)4:1 substrate and ATP incubated for 60 mins by ELISA
# Summary of the method: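 Purified recombinant ROS1 on poly(Glu,Tyr)4:1-coated wells (20 μg/ml coating). Reaction run in HEPES pH 7.4 buffer with MgCl2, MnCl2, Na3VO4 and DTT, with 10 μmol/l ATP solution and compound in 1% DMSO, 60 min at 37 °C. Phosphotyrosine detected by PY99 antibody, then HRP anti-mouse IgG and o-phenylenediamine, read at A490. Inhibition calculated as % of DMSO control. IC50 derived from curves in two experiments.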
# HCC78 [10] = assay: Induction of apoptosis in human HCC78 cells incubated fro 48 hrs by Annexin-V FITC and propidium iodide staining based flow cytometry; type: functional, cell-based
# HCC78 [11] = assay: Induction of apoptosis in human HCC78 cells assessed as late apoptotic cells level at 10 nM incubated fro 48 hrs by Annexin-V FITC and propidium iodide staining based flow cytometry (reference value: 13.8%); type: functional
# HCC78 [12] = assay: Induction of apoptosis in human HCC78 cells assessed as necrotic cells level at 20 nM incubated fro 48 hrs by Annexin-V FITC and propidium iodide staining based flow cytometry (reference value: 0.06%); type: functional
# HCC78 [13] = assay: Induction of apoptosis in human HCC78 cells assessed as early apoptotic cells level at 5 nM incubated fro 48 hrs by Annexin-V FITC and propidium iodide staining based flow cytometry (reference value: 6.33%); type: functional
# HCC78 [14] = assay: Induction of apoptosis in human HCC78 cells assessed as necrotic cells level at 5 nM incubated fro 48 hrs by Annexin-V FITC and propidium iodide staining based flow cytometry (reference value: 0.06%); type: functional
# HCC78 [15] = assay: Induction of apoptosis in human HCC78 cells assessed as viable cells level at 5 nM incubated fro 48 hrs by Annexin-V FITC and propidium iodide staining based flow cytometry (reference value: 80.8%); type: functional
# HCC78 [16] = assay: Cytotoxicity in human HCC78 cells assessed as reduction in cell viability incubated for 72 hrs by MTT assay; type: functional, cell-based; conditions: HCC78, 72 h
# Summary of the method: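 3000 cells per well, allowed to adhere overnight, then exposed to DMSO or a concentration series for 72 h. MTT (5 mg/ml stock) added for a further 4 h, and crystals dissolved in 10% SDS/0.1 mM HCl. A570 read. Viability expressed relative to untreated controls from at least 3 independent experiments. HCC78 cells were grown in RPMI-1640 with 10% FBS and penicillin/streptomycin at 37 °C under 5% CO2.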
# HCC78 [17] = assay: Induction of apoptosis in human HCC78 cells assessed as viable cells level at 20 nM incubated fro 48 hrs by Annexin-V FITC and propidium iodide staining based flow cytometry (reference value: 80.8%); type: functional
# [18] = molecular target: T1, Proto-oncogene tyrosine-protein kinase ROS; assay: Inhibition of ROS1 in human HCC78 cells assessed as reduction in AKT phosphorylation incubated for 48 hrs by Western blot method; type: cell-based
# Summary of the method: (§1)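 HCC78 cells plated overnight in 6-well plates, treated for 48 h, then lysed in RIPA buffer with protease/phosphatase inhibitors. Equal protein loaded for SDS-PAGE and transferred to nitrocellulose. Blocked in 5% milk/TBST, probed overnight at 4 °C for p-ROS1, ROS1, p-STAT3, STAT3, p-AKT, AKT, p-ERK, ERK and GAPDH, and detected with fluorescent secondary antibodies on an infrared scanner.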
# [19] = molecular target: T1, Proto-oncogene tyrosine-protein kinase ROS; assay: Inhibition of ROS1 in human HCC78 cells assessed as reduction in ERK phosphorylation incubated for 48 hrs by Western blot method; type: cell-based
# Summary of the method: as §1
# CCD 19Lu = assay: Cytotoxicity in human CCD-19Lu cells assessed as reduction in cell viability incubated for 72 hrs by MTT assay; type: cell-based
# HCC78 [20] = assay: Induction of apoptosis in human HCC78 cells assessed as necrotic cells level at 10 nM incubated fro 48 hrs by Annexin-V FITC and propidium iodide staining based flow cytometry (reference value: 0.06%); type: functional
# [21] = molecular target: T1, Proto-oncogene tyrosine-protein kinase ROS; assay: Inhibition of ROS1 phosphorylation in human HCC78 cells incubated for 48 hrs by Western blot method; type: cell-based
# Summary of the method: as §1
# HCC78 [22] = assay: Induction of apoptosis in human HCC78 cells assessed as early apoptotic cells level at 10 nM incubated fro 48 hrs by Annexin-V FITC and propidium iodide staining based flow cytometry (reference value: 6.33%); type: functional
# HCC78 [23] = assay: Induction of apoptosis in human HCC78 cells assessed as viable cells level at 10 nM incubated fro 48 hrs by Annexin-V FITC and propidium iodide staining based flow cytometry (reference value: 80.8%); type: functional
# [24] = molecular target: T1, Proto-oncogene tyrosine-protein kinase ROS; assay: Inhibition of ROS1 in human HCC78 cells assessed as reduction in STAT3 phosphorylation incubated for 48 hrs by Western blot method; type: cell-based
# Summary of the method: as §1
# HCC78 [25] = assay: Induction of apoptosis in human HCC78 cells assessed as early apoptotic cells level at 20 nM incubated fro 48 hrs by Annexin-V FITC and propidium iodide staining based flow cytometry (reference value: 6.33%); type: functional
# HCC78 [26] = assay: Induction of apoptosis in human HCC78 cells assessed as late apoptotic cells level at 5 nM incubated fro 48 hrs by Annexin-V FITC and propidium iodide staining based flow cytometry (reference value: 13.8%); type: functional
# HCC78 [27] = assay: Induction of apoptosis in human HCC78 cells assessed as late apoptotic cells level at 20 nM incubated fro 48 hrs by Annexin-V FITC and propidium iodide staining based flow cytometry (reference value: 13.8%); type: functional
# T1 sequence (P08922 whole entry): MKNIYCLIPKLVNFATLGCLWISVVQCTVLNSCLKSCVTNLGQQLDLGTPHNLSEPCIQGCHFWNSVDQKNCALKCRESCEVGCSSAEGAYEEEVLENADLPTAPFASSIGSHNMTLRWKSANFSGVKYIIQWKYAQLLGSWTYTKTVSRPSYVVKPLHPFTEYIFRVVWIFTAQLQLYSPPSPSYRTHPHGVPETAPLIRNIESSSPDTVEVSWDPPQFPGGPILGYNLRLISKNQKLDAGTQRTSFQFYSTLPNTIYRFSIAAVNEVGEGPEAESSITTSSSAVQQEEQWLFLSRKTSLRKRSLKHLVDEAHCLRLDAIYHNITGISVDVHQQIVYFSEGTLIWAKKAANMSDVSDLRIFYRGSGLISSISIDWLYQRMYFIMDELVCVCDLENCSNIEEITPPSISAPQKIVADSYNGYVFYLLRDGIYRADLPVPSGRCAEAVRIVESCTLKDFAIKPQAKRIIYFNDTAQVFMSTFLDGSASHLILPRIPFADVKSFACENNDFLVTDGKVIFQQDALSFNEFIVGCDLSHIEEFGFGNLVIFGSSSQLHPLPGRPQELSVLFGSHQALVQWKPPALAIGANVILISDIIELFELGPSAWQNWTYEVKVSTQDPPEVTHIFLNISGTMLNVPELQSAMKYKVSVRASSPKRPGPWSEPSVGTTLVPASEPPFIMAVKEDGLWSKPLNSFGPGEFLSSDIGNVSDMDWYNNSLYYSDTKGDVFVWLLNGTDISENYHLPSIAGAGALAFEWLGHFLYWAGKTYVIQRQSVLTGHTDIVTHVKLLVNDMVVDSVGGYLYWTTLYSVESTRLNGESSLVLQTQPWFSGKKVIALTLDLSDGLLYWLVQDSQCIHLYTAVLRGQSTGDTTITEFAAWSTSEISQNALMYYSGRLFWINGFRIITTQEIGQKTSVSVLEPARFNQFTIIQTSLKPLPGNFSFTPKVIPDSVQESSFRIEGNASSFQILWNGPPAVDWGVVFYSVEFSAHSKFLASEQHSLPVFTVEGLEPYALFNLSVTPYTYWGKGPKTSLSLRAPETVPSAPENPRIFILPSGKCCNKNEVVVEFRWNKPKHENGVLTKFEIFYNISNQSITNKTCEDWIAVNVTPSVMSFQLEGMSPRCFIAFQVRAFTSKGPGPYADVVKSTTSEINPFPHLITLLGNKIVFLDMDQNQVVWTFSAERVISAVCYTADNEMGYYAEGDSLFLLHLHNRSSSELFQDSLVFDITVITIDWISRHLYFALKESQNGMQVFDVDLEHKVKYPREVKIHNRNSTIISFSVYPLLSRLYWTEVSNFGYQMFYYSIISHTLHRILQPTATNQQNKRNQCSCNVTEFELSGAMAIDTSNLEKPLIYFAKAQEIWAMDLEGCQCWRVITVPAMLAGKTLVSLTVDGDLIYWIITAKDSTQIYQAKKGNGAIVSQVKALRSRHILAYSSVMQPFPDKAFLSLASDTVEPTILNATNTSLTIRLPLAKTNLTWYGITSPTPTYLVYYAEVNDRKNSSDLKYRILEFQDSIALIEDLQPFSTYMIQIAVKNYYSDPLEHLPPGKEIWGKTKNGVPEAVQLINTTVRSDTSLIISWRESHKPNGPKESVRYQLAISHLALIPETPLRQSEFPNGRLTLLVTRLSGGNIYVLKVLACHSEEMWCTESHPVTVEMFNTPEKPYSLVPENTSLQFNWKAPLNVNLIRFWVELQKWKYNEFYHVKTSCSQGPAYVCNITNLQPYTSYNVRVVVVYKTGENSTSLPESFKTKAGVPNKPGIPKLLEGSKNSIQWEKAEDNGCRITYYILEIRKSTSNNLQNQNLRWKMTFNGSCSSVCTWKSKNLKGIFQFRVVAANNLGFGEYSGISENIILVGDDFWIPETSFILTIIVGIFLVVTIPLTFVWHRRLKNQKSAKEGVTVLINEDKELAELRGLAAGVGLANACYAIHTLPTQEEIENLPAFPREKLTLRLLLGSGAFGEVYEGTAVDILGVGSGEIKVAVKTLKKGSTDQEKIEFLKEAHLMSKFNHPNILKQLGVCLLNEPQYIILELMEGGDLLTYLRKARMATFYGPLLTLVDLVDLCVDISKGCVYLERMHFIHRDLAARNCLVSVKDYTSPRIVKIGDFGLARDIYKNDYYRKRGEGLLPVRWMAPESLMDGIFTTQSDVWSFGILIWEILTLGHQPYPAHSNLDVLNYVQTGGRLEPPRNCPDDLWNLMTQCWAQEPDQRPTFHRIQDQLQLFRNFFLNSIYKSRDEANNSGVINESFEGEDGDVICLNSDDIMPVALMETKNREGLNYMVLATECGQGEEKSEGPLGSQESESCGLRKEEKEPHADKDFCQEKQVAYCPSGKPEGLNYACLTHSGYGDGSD
compound,measurement,setting,value
C[C@@H](Oc1cc(-c2cnn(C3CCNCC3)c2)cnc1N)c1c(Cl)ccc(F)c1Cl [CRIZOTINIB],inhibition,[1],Active
same,Activity,HCC78 [2],45.9%
same,Activity,HCC78 [3],27.3%
same,inhibition,[4],Active
same,inhibition,[5],Active
same,inhibition,[6],Active
same,Activity,HCC78 [7],0.662%
same,Activity,HCC78 [8],27.2%
O=C1c2c(O)ccc(O)c2C(=O)c2c(NCCNCCO)ccc(NCCNCCO)c21 [MITOXANTRONE],IC50,[9],3000 nM
same,Activity,HCC78 [10],Dose-dependent effect
same,Activity,HCC78 [11],18.7%
same,Activity,HCC78 [12],0.048%
same,Activity,HCC78 [13],16.4%
same,Activity,HCC78 [14],0.089%
same,Activity,HCC78 [15],66.6%
same,IC50,HCC78 [16],13.8 nM
same,Activity,HCC78 [17],63.8%
same,inhibition,[18],Dose-dependent effect
same,inhibition,[19],Dose-dependent effect
same,IC50,CCD 19Lu,> 160 nM
same,Activity,HCC78 [20],0.076%
same,inhibition,[21],Dose-dependent effect
same,Activity,HCC78 [22],18.6%
same,Activity,HCC78 [23],66.7%
same,inhibition,[24],Dose-dependent effect
same,Activity,HCC78 [25],19.7%
same,Activity,HCC78 [26],16.9%
same,Activity,HCC78 [27],17.2%
